Laboratory results from ChEMBL document CHEMBL1132277, “Probing the binding of indolactam-V to protein kinase C through site-directed mutagenesis and computational docking simulations” (J Med Chem, 1999).

Legend:
[1] = molecular target: T1, Protein kinase C delta type (Mus musculus, UniProt P28867); assay: Binding of Indolactam-V(ILV) to mutant Protein kinase C delta C1b domain (Thr12 to Gly)
Method in brief: (§1)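 GST fusions of PKCδ C1b domains (wild type or point mutants) expressed in E. coli, used purified or as total lysates. Incubated 5 min at 18 °C with [3H]PDBu, phosphatidylserine, 1 mM EGTA and varying unlabelled (–)-ILV. Bound ligand separated by 35% poly(ethylene glycol) precipitation and centrifugation, then supernatant and pellet counted. Final ligand concentrations used in calculations. Where [3H]PDBu binding was insufficient, ILV affinity was left undetermined.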

[2] = molecular target: T1, Protein kinase C delta type; assay: Binding of Indolactam-V(ILV) to mutant Protein kinase C delta C1b domain (Gln27 to Val); method in brief: as §1
[3] = molecular target: T1, Protein kinase C delta type; assay: Binding of Indolactam-V(ILV) to mutant Protein kinase C delta C1b domain (Phe13 to Gly); method in brief: as §1
[4] = molecular target: T1, Protein kinase C delta type; assay: Binding of Indolactam-V(ILV) to mutant Protein kinase C delta C1b domain (Tyr8 to Gly); method in brief: as §1
[5] = molecular target: T1, Protein kinase C delta type; assay: Binding of Indolactam-V(ILV) to mutant Protein kinase C delta C1b domain (Leu20 to Gly); method in brief: as §1
[6] = molecular target: T1, Protein kinase C delta type; assay: Binding of Indolactam-V(ILV) to wild-type Protein kinase C delta C1b domain; method in brief: as §1
[7] = molecular target: T1, Protein kinase C delta type; assay: Binding of Indolactam-V(ILV) to mutant Protein kinase C delta C1b domain (Pro11 to Gly); method in brief: as §1

T1 sequence (P28867 whole entry, the tested form may be a part): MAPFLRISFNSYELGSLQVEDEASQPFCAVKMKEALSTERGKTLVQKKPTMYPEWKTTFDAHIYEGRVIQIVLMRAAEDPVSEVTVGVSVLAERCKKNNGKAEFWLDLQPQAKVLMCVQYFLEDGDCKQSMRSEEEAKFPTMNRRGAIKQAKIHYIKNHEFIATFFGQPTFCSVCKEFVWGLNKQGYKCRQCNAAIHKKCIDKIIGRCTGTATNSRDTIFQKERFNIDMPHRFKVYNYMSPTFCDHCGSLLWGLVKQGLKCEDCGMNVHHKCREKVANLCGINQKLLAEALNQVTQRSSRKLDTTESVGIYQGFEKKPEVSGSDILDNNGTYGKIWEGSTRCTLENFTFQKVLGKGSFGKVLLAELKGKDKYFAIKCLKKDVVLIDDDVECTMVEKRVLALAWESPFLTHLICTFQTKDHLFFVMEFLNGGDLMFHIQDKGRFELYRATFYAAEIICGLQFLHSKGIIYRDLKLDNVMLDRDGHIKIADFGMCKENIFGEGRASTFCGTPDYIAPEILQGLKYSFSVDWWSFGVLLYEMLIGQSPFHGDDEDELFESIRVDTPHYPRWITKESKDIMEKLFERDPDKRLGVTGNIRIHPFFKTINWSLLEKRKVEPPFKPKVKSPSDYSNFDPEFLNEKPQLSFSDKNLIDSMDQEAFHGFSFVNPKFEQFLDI

CC(C)[C@H]1C(=O)N[C@H](CO)Cc2c[nH]c3cccc(c23)N1C [INDOLACTUM]
Ki [1]: 25.3 nM
Ki [2]: 1100 nM
Ki [3]: 10.9 nM
Ki [4]: 658 nM
Ki [5]: 66.2 nM
Ki [6]: 2.01 nM
Ki [7]: 7080 nM
